Data: ChEMBL document CHEMBL1137213, “New substituted piperazines as ligands for melanocortin receptors. Correlation to the X-ray structure of "THIQ"” (J Med Chem, 2004)

What was measured:
Melanocortin receptor 4 = Melanocortin receptor 4 (Homo sapiens, UniProt P32245); assay: Binding affinity towards Melanocortin 4 receptor using [125I]NDP-MSH
In short: (§1)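 Human MC1, MC3, MC4 or MC5 receptor expressed in Sf9 cells by recombinant virus infection for 72 h; membranes prepared from these cells. Membranes (10 µg protein/100 µL) incubated with [125I]NDP-MSH and competing unlabeled ligand in 20 mM K-Hepes pH 7.4, 5 mM NaCl, 1 mM CaCl2, 0.5 mM MgCl2, 0.5 mg/mL BSA for 3 h at 25 °C. Ended by filtration through glass-fiber filters. Nonspecific binding set with 3 µM NDP-MSH.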

Melanocortin receptor 3 = Melanocortin receptor 3 (Homo sapiens, UniProt P41968); assay: Binding affinity towards Melanocortin 3 receptor using [125I]NDP-MSH; in short: as §1
Melanocortin receptor 5 = Melanocortin receptor 5 (Homo sapiens, UniProt P33032); assay: Binding affinity towards Melanocortin 5 receptor using [125I]NDP-MSH; in short: as §1
[1] = biological target: Melanocyte-stimulating hormone receptor (Homo sapiens, UniProt Q01726); assay: Binding affinity towards Melanocortin 1 receptor using [125I]NDP-MSH; in short: as §1
Melanocyte-stimulating hormone receptor, sequence (Q01726 whole entry): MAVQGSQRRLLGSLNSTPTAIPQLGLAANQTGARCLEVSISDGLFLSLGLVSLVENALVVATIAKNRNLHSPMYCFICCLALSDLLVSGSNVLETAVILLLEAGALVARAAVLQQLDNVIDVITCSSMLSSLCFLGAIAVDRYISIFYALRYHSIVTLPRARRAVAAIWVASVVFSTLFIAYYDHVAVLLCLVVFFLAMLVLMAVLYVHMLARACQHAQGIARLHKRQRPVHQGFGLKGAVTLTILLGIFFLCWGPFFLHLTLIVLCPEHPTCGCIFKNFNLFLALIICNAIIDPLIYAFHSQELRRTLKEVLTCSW

Melanocortin receptor 5, sequence (P33032 whole entry): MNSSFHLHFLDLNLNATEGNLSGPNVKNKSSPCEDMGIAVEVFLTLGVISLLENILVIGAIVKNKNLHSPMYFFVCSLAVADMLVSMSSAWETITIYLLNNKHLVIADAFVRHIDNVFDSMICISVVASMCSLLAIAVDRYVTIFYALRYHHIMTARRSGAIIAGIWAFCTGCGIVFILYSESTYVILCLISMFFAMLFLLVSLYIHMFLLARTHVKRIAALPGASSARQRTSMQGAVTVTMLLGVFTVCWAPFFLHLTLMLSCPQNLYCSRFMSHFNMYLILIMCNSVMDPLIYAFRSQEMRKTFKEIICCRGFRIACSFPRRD
Melanocortin receptor 4, sequence (P32245 whole entry): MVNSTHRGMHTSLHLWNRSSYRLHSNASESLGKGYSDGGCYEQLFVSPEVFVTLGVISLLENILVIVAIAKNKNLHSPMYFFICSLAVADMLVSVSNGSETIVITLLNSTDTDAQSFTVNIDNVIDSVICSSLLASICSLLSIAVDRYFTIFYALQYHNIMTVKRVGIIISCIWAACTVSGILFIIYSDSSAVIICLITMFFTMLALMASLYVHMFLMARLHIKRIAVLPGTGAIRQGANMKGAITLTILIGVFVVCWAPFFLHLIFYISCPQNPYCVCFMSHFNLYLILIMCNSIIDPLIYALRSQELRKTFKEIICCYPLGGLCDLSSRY
Melanocortin receptor 3, sequence (P41968 whole entry): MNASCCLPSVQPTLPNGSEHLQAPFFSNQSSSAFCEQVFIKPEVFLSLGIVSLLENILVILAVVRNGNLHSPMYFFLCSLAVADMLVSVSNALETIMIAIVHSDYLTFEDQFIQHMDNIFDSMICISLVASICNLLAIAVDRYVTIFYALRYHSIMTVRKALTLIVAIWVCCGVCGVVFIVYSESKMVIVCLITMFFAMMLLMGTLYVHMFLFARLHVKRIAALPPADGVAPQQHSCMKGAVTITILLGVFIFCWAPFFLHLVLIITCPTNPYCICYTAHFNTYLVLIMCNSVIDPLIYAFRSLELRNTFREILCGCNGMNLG

Structure (SMILES) | Ki (Melanocortin receptor 4) | Ki (Melanocortin receptor 3) | Ki (Melanocortin receptor 5) | Ki [1]
O=C(N[C@H](Cc1ccc(Cl)cc1)C(=O)N1CC[N+]([O-])(c2ccccc2)CC1)C1Cc2ccccc2CN1 (stereo partly specified) | 169 µM | 35 µM | 94 µM | 36 µM
O=C(N[C@H](Cc1ccc(Cl)cc1)C(=O)N1CCN(C2(Cn3cncn3)CCCCC2)CC1)C1Cc2ccccc2CN1 (stereo partly specified) | 1 µM | 5.6 µM | 14 µM | 3.2 µM
O=C(N[C@H](Cc1ccc(Cl)cc1)C(=O)N1CC[N+]([O-])(C2CCCCC2)CC1)C1Cc2ccccc2CN1 (stereo partly specified) | 57 µM | 114 µM | 102 µM | 152 µM
O=C(N[C@H](Cc1ccc(Cl)cc1)C(=O)N1CCC(Cn2cncn2)(C2CCCCC2)CC1)[C@H]1Cc2ccccc2CN1 |  |  | 5 µM | 
O=C(N[C@H](Cc1ccc(Cl)cc1)C(=O)N1CCN(c2ccccc2)CC1)C1Cc2ccccc2CN1 (stereo partly specified) | 30 µM | 15 µM | 17 µM | 13 µM
O=C(N[C@H](Cc1ccc(Cl)cc1)C(=O)N1CCN(C2CCCCC2Cn2cncn2)CC1)C1Cc2ccccc2CN1 (stereo partly specified) | 0.39 µM | 5.2 µM | 16 µM | 2 µM
O=C(N[C@H](Cc1ccc(Cl)cc1)C(=O)N1CCN(C2(Cn3cncn3)CCCC2)CC1)C1Cc2ccccc2CN1 (stereo partly specified) | 1.5 µM | 8.8 µM | 18 µM | 0.53 µM
O=C(N[C@H](Cc1ccc(Cl)cc1)C(=O)N1CCN([C@@H]2CCCC[C@H]2n2cncn2)CC1)C1Cc2ccccc2CN1 (stereo partly specified) |  | 4.4 µM | 9.8 µM | 2 µM
O=C(N[C@H](Cc1ccc(Cl)cc1)C(=O)N1CCN([C@H]2CCCC[C@@H]2n2cncn2)CC1)C1Cc2ccccc2CN1 (stereo partly specified) | 0.86 µM | 6.5 µM | 17 µM | 2.2 µM
O=C(N[C@H](Cc1ccc(Cl)cc1)C(=O)N1CCN(C2CCCCC2)CC1)C1Cc2ccccc2CN1 (stereo partly specified) | 1.4 µM | 6.8 µM | 8.2 µM | 11 µM
